The values below come from ChEMBL document CHEMBL1772954, “Antifungal, cytotoxic and SAR studies of a series of N-alkyl, N-aryl and N-alkylphenyl-1,4-pyrrolediones and related compounds” (Bioorg Med Chem, 2011).

Assay type in all cases: functional
Test [1] has as its system Candida albicans. In words: Antifungal activity against Candida albicans ATCC 10213. The essentials:
(§1)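 CLSI M27-A3 broth microdilution in RPMI-1640 buffered to pH 7.0 with MOPS. Inoculum 1-5 × 10^3 CFU/mL. Compound twofold dilutions from 250 to 0.24 µg/ml, final DMSO <1%. Incubated at 35 °C in a moist, dark chamber and read at 48 h. MIC is the lowest concentration giving total growth inhibition. For MFC, 5 µL from clear wells was plated in duplicate on SDA; MFC is the lowest concentration with no growth.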

The test system of test [2] is Candida tropicalis. Description: Antifungal activity against Candida tropicalis C 131 2000. The essentials:
as §1

In test [3] the test system is Saccharomyces cerevisiae. Description: Antifungal activity against Saccharomyces cerevisiae ATCC 9763. The essentials: as §1
In test [4] the test system is Cryptococcus neoformans. In words: Antifungal activity against Cryptococcus neoformans ATCC 32264. The essentials:
as §1

The subject of test [5] is Aspergillus fumigatus. Description: Antifungal activity against Aspergillus fumigatus ATCC 26934. The essentials: (§2)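 Broth microdilution per CLSI M38-A2 in RPMI-1640 with MOPS at pH 7.0. Inoculum 1-5 × 10^3 CFU/mL, with twofold compound dilutions spanning 250-0.24 µg/ml (final DMSO <1%). Plates incubated at 35 °C, moist and dark, and read when the control fungus had grown. MIC is total growth inhibition. MFC comes from subculturing clear wells in duplicate onto SDA.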

Test [6] concerns Aspergillus flavus. In words: Antifungal activity against Aspergillus flavus ATCC 9170. A digest of the protocol:
as §2

For test [7], the system named is Aspergillus niger. Description: Antifungal activity against Aspergillus niger ATCC 9029. A digest of the protocol:
as §2

Test [8] deals with Nannizzia gypsea. In words: Antifungal activity against Microsporum gypseum C 115 2000. The essentials:
(§3)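 Dermatophytes tested by CLSI M38-A2 microdilution in MOPS-buffered RPMI-1640 at pH 7.0. Inoculum 1-5 × 10^3 CFU/mL; compounds 250 to 0.24 µg/ml in twofold steps, final DMSO <1%. Incubated at 28 °C in a moist, dark chamber and read according to control growth. MIC is the lowest concentration with complete inhibition. MFC is the lowest concentration with no growth after duplicate subculture on SDA.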

Test [9] concerns Trichophyton rubrum. Description: Antifungal activity against Trichophyton rubrum C 113 2000. The essentials: as §3
Test [10] relates to Trichophyton mentagrophytes. Description: Antifungal activity against Trichophyton mentagrophytes ATCC 9972. A digest of the protocol: as §3

Structures are written as SMILES. Converted amounts (≈) assume the structure as drawn.

One may read the MFC as the lowest tested concentration that kills the fungus rather than only halting it. Higher therefore signals less potent killing. By MIC is commonly meant the smallest concentration in the dilution series that meets the test's criterion for growth inhibition. Regarding `CC1=CC(=O)N(CCCCc2ccccc2)C1O` (configuration not stated), the MFC in [1], in test [2], in test [3], in [4], in test [5] and in test [6] was above 250 µg/mL each time. Further, the MFC in [7], in test [8], in test [9] and in test [10] was above 250 µg/mL in each case. For the same compound, the minimal inhibitory concentration (MIC) in test [1], in test [2], in [3], in [4], in test [5] and in [6] was above 250 µg/mL in each case. For the same compound, the MIC in test [7], in test [8], in [9] and in test [10] was above 250 µg/mL in each case.
Turning to `O=C(O)/C=C\C(=O)NCc1ccccc1`, the MFC in test [1], in test [2], in [3], in test [4], in test [5] and in test [6] was above 250 µg/mL throughout. Further, the MFC in test [7], in [8], in test [9] and in test [10] was above 250 µg/mL throughout. The MIC in [2] is above 250 µg/mL; in test [3], 250 µg/mL (≈ 1220 µM); in test [4], above 250 µg/mL; in test [5] it was above 250 µg/mL; in test [6], above 250 µg/mL; in [7], above 250 µg/mL. Further, the minimal inhibitory concentration (MIC) in [8], in test [9] and in test [10] was above 250 µg/mL throughout.
Regarding `O=C1C(c2ccccc2)=C(c2ccccc2)C(=O)N1Cc1ccccc1`, the MFC in [1], in [2], in test [3], in [4], in test [5] and in test [6] was above 250 µg/mL in each case. Moreover, the MFC in test [7], in test [8], in [9] and in test [10] was above 250 µg/mL throughout. The MIC in test [1], in test [2], in [3], in test [4], in test [5] and in test [6] was above 250 µg/mL throughout. The MIC in [7], in test [8], in test [9] and in test [10] was above 250 µg/mL throughout.
As for `CC1=CC(O)N(Cc2ccccc2)C1=O` (configuration not stated), the MFC in test [1], in test [2], in test [3], in [4], in test [5] and in test [6] was above 250 µg/mL throughout. For the same compound, the MFC in [7], in test [8], in test [9] and in [10] was above 250 µg/mL in each case. The MIC in test [1], in test [2], in [3], in test [4], in test [5] and in [6] was above 250 µg/mL throughout. For the same compound, the MIC in [7], in test [8], in test [9] and in test [10] was above 250 µg/mL in each case.
Turning to `O=C1C(c2ccccc2)=C(c2ccccc2)C(=O)N1CCc1ccccc1`, the MFC in [1], in [2], in test [3], in [4], in test [5] and in [6] was above 250 µg/mL each time. Also, the MFC in [7], in [8], in test [9] and in test [10] was above 250 µg/mL throughout. The minimum inhibitory concentration (MIC) in test [1], in test [2], in test [3], in test [4], in [5] and in test [6] was above 250 µg/mL throughout. The MIC in test [7], in test [8], in [9] and in [10] was above 250 µg/mL each time.
`O=C(O)/C=C\C(=O)NCCCCc1ccccc1`: the MFC in test [1], in test [2], in test [3], in [4], in [5] and in test [6] was above 250 µg/mL throughout. The MFC in [7], in [8], in test [9] and in [10] was above 250 µg/mL each time. Besides, the MIC in test [2], in test [3], in test [4], in test [5], in test [6] and in [7] was above 250 µg/mL throughout. Also, the MIC in [8], in [9] and in [10] was above 250 µg/mL each time.
With `CC1=CC(O)N(CCCc2ccccc2)C1=O` (configuration not stated), the MFC in [1], in test [2], in [3], in test [4], in [5] and in test [6] was above 250 µg/mL throughout. In addition, the MFC in test [7], in [8], in test [9] and in test [10] was above 250 µg/mL in each case. Besides, the MIC in test [1], in [2], in [3], in test [4], in [5] and in test [6] was above 250 µg/mL in each case. In addition, the MIC in test [7], in test [8], in [9] and in [10] was above 250 µg/mL throughout.
`O=C1C(c2ccccc2)=C(c2ccccc2)C(=O)N1CCCCc1ccccc1`: the MFC in [1], in test [2], in test [3], in test [4], in test [5] and in [6] was above 250 µg/mL throughout. In addition, the MFC in test [7], in [8], in test [9] and in [10] was above 250 µg/mL throughout. The minimum inhibitory concentration (MIC) in [1], in [2], in [3], in test [4], in test [5] and in [6] was above 250 µg/mL throughout. In addition, the MIC in test [7], in test [8], in test [9] and in [10] was above 250 µg/mL throughout.
With `O=C(O)/C=C\C(=O)NCCc1ccccc1`, the MFC in [1], in test [2], in test [3], in [4], in [5] and in test [6] was above 250 µg/mL each time. The MFC in [7], in test [8], in test [9] and in test [10] was above 250 µg/mL each time. The minimum inhibitory concentration (MIC) in test [2], in [3], in test [4], in [5], in test [6] and in test [7] was above 250 µg/mL throughout. Besides, the MIC was 250 µg/mL (≈ 1140 µM) in test [8], 250 µg/mL (≈ 1140 µM) in test [9] and above 250 µg/mL in [10].
Turning to `O=C1C=CC(O)N1Cc1ccccc1` (configuration not stated), the MFC in [1], in [2], in test [3], in test [4], in test [5] and in test [6] was above 250 µg/mL throughout. Also, the MFC in test [7], in [8], in test [9] and in test [10] was above 250 µg/mL each time. The MIC in [1] is above 250 µg/mL; in test [2] it was above 250 µg/mL; in test [3] it was above 250 µg/mL; in test [4], 250 µg/mL (≈ 1320 µM); in [5], above 250 µg/mL; in test [6], above 250 µg/mL. Also, the MIC in test [7], in test [8], in test [9] and in [10] was above 250 µg/mL each time.
In the case of `CC1=CC(=O)N(c2ccccc2)C1O` (configuration not stated), the MFC in test [1], in [2], in test [3], in test [4], in test [5] and in test [6] was above 250 µg/mL throughout. Moreover, the MFC in [7], in [8], in test [9] and in test [10] was above 250 µg/mL each time. The MIC was above 250 µg/mL in [1]; above 250 µg/mL in [2]; above 250 µg/mL in test [3]; 250 µg/mL (≈ 1320 µM) in test [4]; above 250 µg/mL in test [5]; above 250 µg/mL in test [6]. The MIC in test [7], in test [8], in test [9] and in test [10] was above 250 µg/mL throughout.
